According to BindingDB's records for doi:10.1021/jm00111a027 (Merck Sharp & Dohme Research Laboratories, 1991):
Residues, ends and D or L forms follow the SMILES beside them. *: point of attachment. X10 = CCCOC[C@H](CC(C)C)N*

Target: Gastrin-releasing peptide receptor (Mus musculus, UniProt P21729)
Test: Compound was evaluated for mitogenic inhibition against Swiss 3T3 murine fibroblast cells.
In short: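 Swiss 3T3 monolayers grown to confluence, then serum-starved in serum-free DMEM for 48 h. Antagonist added together with 3 nM N-acetyl-GRP-20-27 amide and 23 nM [3H]thymidine. After a further 48 h, cells detached with trypsin/5 mM EDTA and filter-harvested; [3H]thymidine uptake measured. IC50 is the mean of at least two independent experiments.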

Chain of Gastrin-releasing peptide receptor (P21729 whole entry): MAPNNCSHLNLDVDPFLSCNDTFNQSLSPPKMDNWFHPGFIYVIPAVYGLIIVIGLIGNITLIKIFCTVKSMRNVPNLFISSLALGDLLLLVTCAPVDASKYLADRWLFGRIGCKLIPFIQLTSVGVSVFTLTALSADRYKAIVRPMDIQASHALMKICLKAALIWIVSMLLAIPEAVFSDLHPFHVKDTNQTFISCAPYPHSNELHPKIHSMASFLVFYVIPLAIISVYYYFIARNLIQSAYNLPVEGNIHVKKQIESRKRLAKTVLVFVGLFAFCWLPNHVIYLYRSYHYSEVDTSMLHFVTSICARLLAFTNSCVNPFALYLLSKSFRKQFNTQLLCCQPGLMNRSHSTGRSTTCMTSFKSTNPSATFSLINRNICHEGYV

IC50: 0.018 µM
SMILES: CCCOC[C@H](CC(C)C)NC(=O)[C@H](Cc1c[nH]cn1)NC(=O)CNC(=O)[C@@H](NC(=O)[C@H](C)NC(=O)[C@H](Cc1c[nH]c2ccccc12)NC(=O)[C@H](Cc1c[nH]cn1)NC(C)=O)C(C)C [2-{2-[2-[2-Acetylamino-3-(3H-imidazol-4-yl)-propionylamino]-3-(1H-indol-3-yl)-propionylamino]-propionylamino}-N-{[2-(3H-imidazol-4-yl)-1-(3-methyl-1-propoxymethyl-butylcarbamoyl)-ethylcarbamoyl]-methyl}-3-methyl-butyramide] (Ac-HWAVGH-X10)
